Legend:
[1] = target: T1, Ptpn11 (Mus musculus, UniProt P35235); assay: FLAG IP of FLAG-tagged Grb2 constructs compared with Ptpn11 level in cell lysate; type: cell-based; details: Ptpn11 in FLAG IP versus cell lysate, mESCs; data not shown
T1 sequence (P35235 1-593): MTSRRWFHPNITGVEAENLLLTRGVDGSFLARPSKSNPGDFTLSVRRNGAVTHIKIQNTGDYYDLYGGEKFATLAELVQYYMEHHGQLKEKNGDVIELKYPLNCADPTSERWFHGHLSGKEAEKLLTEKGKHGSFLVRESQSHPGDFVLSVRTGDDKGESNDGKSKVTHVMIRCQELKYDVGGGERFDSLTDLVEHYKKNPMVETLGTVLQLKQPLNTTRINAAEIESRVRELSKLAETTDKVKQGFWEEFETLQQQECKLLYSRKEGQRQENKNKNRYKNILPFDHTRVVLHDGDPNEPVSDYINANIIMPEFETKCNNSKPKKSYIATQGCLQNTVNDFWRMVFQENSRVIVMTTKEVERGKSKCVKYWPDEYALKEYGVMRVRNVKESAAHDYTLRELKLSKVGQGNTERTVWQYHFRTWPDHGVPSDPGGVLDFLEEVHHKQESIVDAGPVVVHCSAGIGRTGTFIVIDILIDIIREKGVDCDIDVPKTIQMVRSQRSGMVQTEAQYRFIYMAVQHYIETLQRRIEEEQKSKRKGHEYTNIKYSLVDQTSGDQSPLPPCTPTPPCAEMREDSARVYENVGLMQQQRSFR

[2] = test system: Grb2-/- mESCs; assay: mESC priming; type: cell-based, mouse; details: Grb2-/- mESCs expressing the construct; Nanog/Dnmt3b expression signature
How it was run: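 Grb2-/- mESCs were transfected (Lipofectamine LTX) with WT or chimeric Grb2 in pCAGGS under a β-actin promoter, then puromycin-selected for 48 h before analysis. Dnmt3b levels were quantified as mean ± standard deviation (n=3). Regular colonies were also immunostained for Nanog and Dnmt3b.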

[3] = test system: Erk-MAP kinase in Grb2-/- mESCs; assay: Erk-MAP kinase activation; type: cell-based, mouse; details: SU5402 10 μM
How it was run: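 Grb2-/- mouse ES cells (line described previously) were transfected with Lipofectamine LTX. Constructs were WT or chimeric Grb2 in pCAGGS, driven by a β-actin promoter. Cells were selected with puromycin for 48 h before analysis.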

Row | Compound | Ptpn11 in the cell engaged [1] | restoration of mESC priming [2] | effect on activation of Erk-MAP kinase by chGrb2(Ptpn11_pY580) or WT Grb2 [3]
1 | WT Grb2: vector-derived FLAG-tagged wild-type Grb2 adaptor protein | approximately 20% | reestablished | 
2 | Cc1c[nH]c(/C=C2\C(=O)Nc3ccccc32)c1CCC(=O)O [SU5402] |  |  | blocked
